Assay results taken from ChEMBL document CHEMBL1250434, “A novel achiral seco-cyclopropylpyrido[e]indolone (CPyI) analog of CC-1065 and the duocarmycins: synthesis, DNA interactions, in vivo anticancer and anti-parasitic evaluation” (Bioorg Med Chem, 2010).

Key:
Mus musculus [1] = assay: Systemic toxicity in mouse B16F0 cells xenografted C57/BL/6J mouse assessed as reduction of body weight at 10 mg/kg, ip administered on day 1, 5, and 9 measured after 21 days; assay type: organism-based; set-up: dose 10 mg/kg, route intraperitoneal; details: in vivo, 504 h
Outline: (§1)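 Female C57/BL/6J mice, 5–7 weeks old, 8 per group, carrying sc B16-F0 flank tumours implanted day 0. Dosed 10 mg/kg ip in 1:2 PET/5% glucose on days 1, 5 and 9; vehicle-treated controls on the same schedule. Body weights recorded every other day.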

SK-MEL-28 = assay: Cytotoxicity against human SK-MEL-28 cells after 48 hrs by sulforhodamine B assay; assay type: functional; details: SK-MEL-28, 48 h, read-out: pLC50 (the source's name) (converted)
Outline: (§2)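 NCI human cancer cell line panel. Continuous 48 h drug exposure, viability by sulforhodamine B. GI50, TGI and LC50 derived from dose–response curves.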

NCI-H23 = assay: Cytotoxicity against human NCI-H23 cells after 48 hrs by sulforhodamine B assay; assay type: functional; details: NCI-H23, 48 h, read-out: pLC50 (the source's name) (converted); outline: as §2
L1210 [2] = assay: Selectivity ratio of IC50 for mouse L1210 cells to IC50 for mouse B16F0 cells; assay type: functional
OVCAR-3 = assay: Cytotoxicity against human OVCAR-3 cells after 48 hrs by sulforhodamine B assay; assay type: functional; details: OVCAR-3, 48 h, read-out: pLC50 (the source's name) (converted); outline: as §2
[3] = Antitumor activity against mouse B16F0 cells xenografted in C57/BL/6J mouse assessed as […] at 10 mg/kg, ip administered on day 1, 5, and 9 measured after 21 days; assay type: functional; details: route intraperitoneal
Outline: (§3)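 Female C57/BL/6J mice, 5–7 weeks old, 8 per group. Given 200,000 cultured B16-F0 cells (PBS-washed, not mouse-passaged) sc in the left flank on day 0. Dosed 10 mg/kg ip in 1:2 PET/5% glucose on days 1, 5 and 9; controls received vehicle. Tumours measured by caliper about every other day. Volume = length × width². Measurements stopped when 50% of the group had died.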

DU-145 = assay: Cytotoxicity against human DU145 cells after 48 hrs by sulforhodamine B assay; assay type: functional; details: DU-145, 48 h, read-out: pLC50 (the source's name) (converted); outline: as §2
[4] = Antitumor activity against mouse B16F0 cells xenografted in C57/BL/6J mouse assessed as […] at 10 mg/kg, ip administered on day 1, 5, and 9 measured after 16 days; assay type: functional; details: route intraperitoneal; outline: as §3
Trypanosoma brucei = assay: Antimicrobial activity against procyclic form of Trypanosoma brucei 427 assessed as inhibition of cell proliferation after 72 hrs by alamar blue assay; assay type: functional, organism-based; details: Trypanosoma brucei, 427, 72 h
Outline: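 T. brucei 427 procyclic forms grown in SDM 79 medium with 0.03 nM to 64 µM compound for 72 h at 26 °C. Proliferation read by Alamar blue reduction after a further 15 h, fluorescence ex 530/em 590 nm.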

UO-31 = assay: Cytotoxicity against human UO31 cells after 48 hrs by sulforhodamine B assay; assay type: functional; details: UO-31, 48 h, read-out: pLC50 (the source's name) (converted); outline: as §2
[5] = Cytotoxicity against human Hs 578T cells after 48 hrs by sulforhodamine B assay; assay type: functional; details: read-out: pLC50 (the source's name) (converted); outline: as §2
CCRF-CEM = assay: Cytotoxicity against human CCRF-CEM cells after 48 hrs by sulforhodamine B assay; assay type: functional; details: read-out: pLC50 (the source's name) (converted); outline: as §2
[6] = Cytotoxicity against mouse B16F0 cells after 3 days by MTT assay; assay type: functional, cell-based; details: B16F0, 72 h
Outline: (§4)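 Murine tumour cells under continuous drug exposure for 3 days. Growth inhibition measured by MTT assay. IC50 is the concentration inhibiting growth by 50%.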

PC-3 = assay: Cytotoxicity against human PC3 cells after 48 hrs by sulforhodamine B assay; assay type: functional; details: PC-3, 48 h, read-out: pLC50 (the source's name) (converted); outline: as §2
CAKI-1 = assay: Cytotoxicity against human Caki1 cells after 48 hrs by sulforhodamine B assay; assay type: functional; details: CAKI-1, 48 h, read-out: pLC50 (the source's name) (converted); outline: as §2
OVCAR-4 = assay: Cytotoxicity against human OVCAR4 cells after 48 hrs by sulforhodamine B assay; assay type: functional; details: OVCAR-4, 48 h, read-out: pLC50 (the source's name) (converted); outline: as §2
SF-539 = assay: Cytotoxicity against human SF539 cells after 48 hrs by sulforhodamine B assay; assay type: functional; details: SF-539, 48 h, read-out: pLC50 (the source's name) (converted); outline: as §2
A549 = assay: Cytotoxicity against human A549 cells after 48 hrs by sulforhodamine B assay; assay type: functional; details: A549, 48 h, read-out: pLC50 (the source's name) (converted); outline: as §2
SK-MEL-2 = assay: Cytotoxicity against human SK-MEL-2 cells after 48 hrs by sulforhodamine B assay; assay type: functional; details: SK-MEL-2, 48 h, read-out: pLC50 (the source's name) (converted); outline: as §2
HCT-15 = assay: Cytotoxicity against human HCT15 cells after 48 hrs by sulforhodamine B assay; assay type: functional; details: HCT-15, 48 h, read-out: pLC50 (the source's name) (converted); outline: as §2
BT-549 = assay: Cytotoxicity against human BT549 cells after 48 hrs by sulforhodamine B assay; assay type: functional; details: BT-549, 48 h, read-out: pLC50 (the source's name) (converted); outline: as §2
Mus musculus [7] = assay: Toxicity in mouse B16F0 cells xenografted C57/BL/6J mouse assessed as reduction of body weight at 10 mg/kg, ip administered on day 1, 5, and 9 measured after 21 days; assay type: organism-based; set-up: dose 10 mg/kg, route intraperitoneal; details: in vivo, 504 h; outline: as §1
SW-620 = assay: Cytotoxicity against human SW620 cells after 48 hrs by sulforhodamine B assay; assay type: functional; details: SW-620, 48 h, read-out: pLC50 (the source's name) (converted); outline: as §2
Nucleic Acid = assay: Binding affinity to pUC18 DNA assessed as DNA alkylating activity after 5 hrs by thermal cleavage assay; assay type: nucleic-acid assay; details: Escherichia coli
Outline: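 PCR probe from the 749–956 region of pUC18. DNA precipitated and lyophilised, then heated at 90 °C for 30 min in sodium citrate buffer (pH 7.2) to cleave at alkylated adenines. Fragments resolved by electrophoresis.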

EKVX = assay: Cytotoxicity against human EKVX cells after 48 hrs by sulforhodamine B assay; assay type: functional; details: read-out: pLC50 (the source's name) (converted); outline: as §2
Leishmania mexicana = assay: Antimicrobial activity against promastigotes of Leishmania mexicana assessed as inhibition of cell proliferation after 72 hrs by alamar blue assay; assay type: functional, organism-based
Outline: (§5)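 Promastigotes at 5 × 10^4 cells/well in DME-L medium with 10% heat-inactivated FBS, hemin, xanthine and penicillin-streptomycin. Exposed to 0.03 nM to 64 µM compound for 72 h at 26 °C. Alamar blue added, incubated 15 h, dye reduction read by fluorescence ex 530/em 590 nm.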

IGROV-1 = assay: Cytotoxicity against human IGROV1 cells after 48 hrs by sulforhodamine B assay; assay type: functional; details: IGROV-1, 48 h, read-out: pLC50 (the source's name) (converted); outline: as §2
L1210 [8] = assay: Cytotoxicity against mouse L1210 cells after 3 days by MTT assay; assay type: functional, cell-based; details: L1210, 72 h; outline: as §4
Plasmodium falciparum = assay: Antimicrobial activity against Plasmodium falciparum infected in human erythrocytes assessed as growth inhibition; assay type: functional, organism-based
Outline: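 P. falciparum grown in human erythrocytes at 3–5% hematocrit in complete medium. In vitro growth assay at six concentrations, in triplicate, in three independent experiments.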

UACC-62 = assay: Cytotoxicity against human UACC62 cells after 48 hrs by sulforhodamine B assay; assay type: functional; details: UACC-62, 48 h, read-out: pLC50 (the source's name) (converted); outline: as §2
M14 = assay: Cytotoxicity against human M14 cells after 48 hrs by sulforhodamine B assay; assay type: functional; details: M14, 48 h, read-out: pLC50 (the source's name) (converted); outline: as §2
SNB-19 = assay: Cytotoxicity against human SNB19 cells after 48 hrs by sulforhodamine B assay; assay type: functional; details: SNB-19, 48 h, read-out: pLC50 (the source's name) (converted); outline: as §2
SF-268 = assay: Cytotoxicity against human SF268 cells after 48 hrs by sulforhodamine B assay; assay type: functional; details: SF-268, 48 h, read-out: pLC50 (the source's name) (converted); outline: as §2
NCI-H322M = assay: Cytotoxicity against human NCI-H322M cells after 48 hrs by sulforhodamine B assay; assay type: functional; details: read-out: pLC50 (the source's name) (converted); outline: as §2
786-0 = assay: Cytotoxicity against human 786-0 cells after 48 hrs by sulforhodamine B assay; assay type: functional; details: 786-0, 48 h, read-out: pLC50 (the source's name) (converted); outline: as §2
HOP-92 = assay: Cytotoxicity against human HOP92 cells after 48 hrs by sulforhodamine B assay; assay type: functional; details: HOP-92, 48 h, read-out: pLC50 (the source's name) (converted); outline: as §2
SF-295 = assay: Cytotoxicity against human SF295 cells after 48 hrs by sulforhodamine B assay; assay type: functional; details: SF-295, 48 h, read-out: pLC50 (the source's name) (converted); outline: as §2
HOP-62 = assay: Cytotoxicity against human HOP62 cells after 48 hrs by sulforhodamine B assay; assay type: functional; details: HOP-62, 48 h, read-out: pLC50 (the source's name) (converted); outline: as §2
NCI-H522 = assay: Cytotoxicity against human NCI-H522 cells after 48 hrs by sulforhodamine B assay; assay type: functional; details: NCI-H522, 48 h, read-out: pLC50 (the source's name) (converted); outline: as §2
T47D = assay: Cytotoxicity against human T47D cells after 48 hrs by sulforhodamine B assay; assay type: functional; details: read-out: pLC50 (the source's name) (converted); outline: as §2
HT-29 = assay: Cytotoxicity against human HT-29 cells after 48 hrs by sulforhodamine B assay; assay type: functional; details: HT-29, 48 h, read-out: pLC50 (the source's name) (converted); outline: as §2
SNB-75 = assay: Cytotoxicity against human SNB75 cells after 48 hrs by sulforhodamine B assay; assay type: functional; details: SNB-75, 48 h, read-out: pLC50 (the source's name) (converted); outline: as §2
COLO 205 = assay: Cytotoxicity against human COLO205 cells after 48 hrs by sulforhodamine B assay; assay type: functional; details: COLO 205, 48 h, read-out: pLC50 (the source's name) (converted); outline: as §2
SK-OV-3 = assay: Cytotoxicity against human SKOV3 cells after 48 hrs by sulforhodamine B assay; assay type: functional; details: SK-OV-3, 48 h, read-out: pLC50 (the source's name) (converted); outline: as §2
OVCAR-8 = assay: Cytotoxicity against human OVCAR8 cells after 48 hrs by sulforhodamine B assay; assay type: functional; details: OVCAR-8, 48 h, read-out: pLC50 (the source's name) (converted); outline: as §2
KM12 = assay: Cytotoxicity against human KM12 cells after 48 hrs by sulforhodamine B assay; assay type: functional; details: KM12, 48 h, read-out: pLC50 (the source's name) (converted); outline: as §2
Leishmania donovani = assay: Antimicrobial activity against promastigotes of Leishmania donovani assessed as inhibition of cell proliferation after 72 hrs by alamar blue assay; assay type: functional, organism-based; outline: as §5
NCI-H460 = assay: Cytotoxicity against human NCI-H460 cells after 48 hrs by sulforhodamine B assay; assay type: functional; details: NCI-H460, 48 h, read-out: pLC50 (the source's name) (converted); outline: as §2

COc1cc2cc(C(=O)Nc3cc(O)c4ncc(C)cc4c3CCCl)[nH]c2c(OC)c1OC
Activity (Mus musculus [1]): Toxic | CC50 (SK-MEL-28): > 100000 nM | CC50 (NCI-H23): < 10 nM | Ratio (L1210 [2]): 10 | CC50 (OVCAR-3): 2630 nM | Activity [3]: 2000 mm3 | CC50 (DU-145): 2190 nM | Activity [4]: 1700 mm3 | IC50 (Trypanosoma brucei): 56 nM | CC50 (UO-31): > 100000 nM | CC50 [5]: > 100000 nM | CC50 (CCRF-CEM): > 100000 nM | IC50 [6]: 2.3 nM | CC50 (PC-3): 11500 nM | CC50 (CAKI-1): 1550 nM | CC50 (OVCAR-4): 6030 nM | CC50 (SF-539): 151 nM | CC50 (A549): > 100000 nM | CC50 (SK-MEL-2): > 100000 nM | CC50 (HCT-15): > 100000 nM | CC50 (BT-549): > 100000 nM | Activity (Mus musculus [7]): Non-toxic | CC50 (SW-620): > 100000 nM | Activity (Nucleic Acid): Dose-dependent effect | CC50 (EKVX): 3020 nM | IC50 (Leishmania mexicana): 119 nM | CC50 (IGROV-1): > 100000 nM | IC50 (L1210 [8]): 0.72 nM | IC50 (Plasmodium falciparum): 1.8 nM | CC50 (UACC-62): < 10 nM | CC50 (M14): < 10 nM | CC50 (SNB-19): 100000 nM | CC50 (SF-268): > 100000 nM | CC50 (NCI-H322M): 123 nM | CC50 (786-0): 135 nM | CC50 (HOP-92): 28200 nM | CC50 (SF-295): 20900 nM | CC50 (HOP-62): < 10 nM | CC50 (NCI-H522): > 100000 nM | CC50 (T47D): > 100000 nM | CC50 (HT-29): > 100000 nM | CC50 (SNB-75): 11.5 nM | CC50 (COLO 205): > 100000 nM | CC50 (SK-OV-3): > 100000 nM | CC50 (OVCAR-8): 275 nM | CC50 (KM12): 191 nM | IC50 (Leishmania donovani): 340 nM | CC50 (NCI-H460): 81300 nM
